Screening data (PubChem)
This is a sample that favours compounds with a hit; in the whole collection about 0.74% have one here.
RGS16-Gao: regulators of human RGS16-Galphao interaction; binding response (% of control), % at 10 µM; O15492+P09471; bead-based flow cytometry RGS16-Galphao binding, fluorescence; actives lie on both sides; 220,000 compounds, 0.38% hits;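 also: Galphao activated by GDP with aluminum fluoride before binding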
RGS8-Gao reg: regulators of human RGS8-Galphao interaction. multiplexed bead flow cytometry, RGS8-Galphao binding; actives lie on both sides. 220,000 compounds, 0.34% hits. response (percent of control binding), % at 10 µM. AID 1423; in the data active = response below about 60% or above about 140%; inactive = in between;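 also: Galphao activated as the GDP aluminium fluoride complex binding bead-coupled RGS8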
Target sequence (P09471 whole entry, looked up): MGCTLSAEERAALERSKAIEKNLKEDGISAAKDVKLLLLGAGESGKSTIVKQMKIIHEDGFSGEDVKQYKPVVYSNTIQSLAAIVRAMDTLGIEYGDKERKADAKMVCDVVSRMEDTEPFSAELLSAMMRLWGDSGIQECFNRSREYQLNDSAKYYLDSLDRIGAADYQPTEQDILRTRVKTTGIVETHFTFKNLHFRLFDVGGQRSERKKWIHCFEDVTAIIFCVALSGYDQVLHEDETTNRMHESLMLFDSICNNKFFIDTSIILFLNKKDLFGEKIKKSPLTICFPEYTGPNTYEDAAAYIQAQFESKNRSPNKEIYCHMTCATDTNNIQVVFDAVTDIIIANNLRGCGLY
Calb biofilm kill: mixtures killing C. albicans biofilm; C. albicans biofilm persisters + clotrimazole, fluorescence viability; primary screen in compound mixtures of four per well; inhibition, % at 7.6 µM; 120,000 compounds, 0.02% hits;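 active = inhibition above 30.3% in the primary screen of four-compound pools, then above 30% when the compound was retested; inconclusive = passed the primary limit but could not be retested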;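 also: compounds exposed to preformed 24 h biofilms for 48 h; 0% = untreated biofilm control and 100% = clotrimazole plus chlorhexidine kill blank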
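Probe or stimulus – Clotrimazole 50 µg/mL co-treatment · System – C. albicans biofilms · Schedule – 24 h biofilm formation, then 48 h compound exposure, 37 °C · Evaluation – percent inhibition of biofilm viability · Technique – 2-h Alamar Blue fluorescence, 535/590 nm excitation/emission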
RGS7-Gao: human RGS7-Galphao interaction regulation. P09471. Multiplexed bead flow cytometry, RGS7-Galphao binding; actives lie on both sides. binding response (% of control), % at 10 µM. 220,000 compounds, 0.35% hits; in the data active = binding response below about 49% or above about 150%; inconclusive = no clear call, values can overlap the other calls; inactive = in between;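 also: fluorescent Galphao held in activated GDP-AlF4 state binding bead-coupled RGS7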
RGS4-Gao reg: human RGS4-Galphao interaction regulation; P09471; Multiplexed bead flow cytometry, RGS4-Galphao binding; actives lie on both sides; binding response (% of control), % at 10 µM; 220,000 compounds, 0.33% hits; AID 1415; in the data active = binding response below about 49% or above about 150%; inactive = in between;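 also: fluorescent Galphao activated with aluminum fluoride binding bead-coupled RGS4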
RGS4-Gao HTS: modulates binding between human RGS4 and Galphao. RGS4–Galpha-o binding response, % at 10 µM. 1,600 compounds, 99% hits. shares compounds with RGS16-Gao. multiplexed bead flow cytometry, RGS–Galpha-o binding;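 also: fluorescently labeled Galpha-o bound to GDP with aluminium fluoride binding biotinylated RGS beads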
Avidin counter: counter-screen: compounds disrupting biotin binding to avidin beads | 1,700 tested, under 10 active | inhibition, % at 10 µM | streptavidin beads, fluorescein-biotin binding, flow cytometry | shares compounds with RGS16-Gao;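 active = inhibition above 50%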;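 also: median green fluorescence of gated singlet beads compared with DMSO control wells; 0% = DMSO wells and 100% = complete loss of bead fluorescence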
RGS8-Gao single: RGS8-Galphao interaction regulation, single point confirmation; bead-based flow cytometry RGS8-Galphao binding, fluorescence; actives lie on both sides; shares compounds with RGS16-Gao; binding response (% of control), % at 10 µM; AID 1836; 1,700 compounds, 3% hits; in the data active = binding response below about 72% or above about 130%; inactive = in between;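 also: Galphao activated as GDP AlF4 complex before binding bead RGS8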
RGS7-Gao confirm: RGS7-Galphao interaction regulation, single point confirmation | shares compounds with RGS16-Gao | bead-based flow cytometry RGS7-Galphao binding; actives lie on both sides | response (percent of control binding), % at 10 µM | 1,700 compounds, 7.8% hits; in the data active = response below about 75% or above about 130%; inactive = in between;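 also: fluorescent Galphao activated with GDP and aluminum fluoride binding bead-coupled RGS7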
RGS16-Gao single: confirmation of regulators of human RGS16-Galphao interaction; shares compounds with RGS16-Gao; bead-based flow cytometry, RGS16-Galphao binding; actives lie on both sides; response (% of control binding), % at 10 µM; 1,700 compounds, 4% hits; in the data active = response below about 74% or above about 130%; inactive = in between;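 also: Galphao activated as the GDP aluminium fluoride complex binding bead-coupled RGS16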
RGS4-Gao confirm: RGS4-Galphao interaction regulation, single point confirmation; binding response (% of control), % at 10 µM; shares compounds with RGS16-Gao; RGS4-Galphao binding, multiplexed bead flow cytometry; actives lie on both sides; AID 1840; 1,700 compounds, 4% hits; in the data active = binding response below about 74% or above about 130%; inactive = in between
RGS19-Gao conf: RGS19-Galphao interaction regulation, single point confirmation. 1,700 compounds, 5% hits. response (percent of control binding), % at 10 µM. bead-based flow cytometry RGS19-Galphao binding; actives lie on both sides. shares compounds with RGS16-Gao; in the data active = response below about 50% or above about 160%; inactive = in between;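 also: 100% = no compound control and 0% = blank background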
Target sequence (P09471 whole entry, looked up): as above
Target sequence (P49795 whole entry, looked up): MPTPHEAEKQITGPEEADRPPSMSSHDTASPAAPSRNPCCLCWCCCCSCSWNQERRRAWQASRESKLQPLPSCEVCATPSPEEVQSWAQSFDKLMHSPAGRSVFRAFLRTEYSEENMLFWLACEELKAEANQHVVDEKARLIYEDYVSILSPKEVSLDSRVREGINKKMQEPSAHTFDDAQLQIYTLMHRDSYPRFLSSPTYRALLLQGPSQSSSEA
* = called active by the depositor; u = inconclusive; x = no result given; [ ] = remark or other dose. Unless noted, no rule for the calls is given here.

SMILES	RGS16-Gao	RGS8-Gao reg	Calb biofilm kill	RGS7-Gao	RGS4-Gao reg	RGS4-Gao HTS	Avidin counter	RGS8-Gao single	RGS7-Gao confirm	RGS16-Gao single	RGS4-Gao confirm	RGS19-Gao conf
COc1ccccc1NC(=O)Nc1ccnn1Cc1cccs1	-55*	6.0*	x	-20*	-59*	x	0	98	94	97	98	94
COc1ccc(C(=S)N2CCC(C(N)=O)CC2)cc1Br	97	99	0	u	102	x	x	x	x	x	x	x
NNc1ncnc2scc(-c3ccc(Cl)cc3)c12	146	149*[activator]	11	140	138	138*	0	100	93	101	97	77
CNc1nc(SC(C)C(=O)Nc2ccc(Cl)c(Cl)c2)nc(N2CCOCC2)n1 (stereo unspecified)	115	107	14	103	104	x	x	x	x	x	x	x
c1ccc(-n2nnnc2SCc2cccc3nsnc23)cc1	101	100	x	102	99	x	x	x	x	x	x	x
Cc1ccc(NS(=O)(=O)c2ccc(OCC(=O)NCc3cccnc3)cc2)cc1	23*	69	8	88	89	89*	1	98	94	100	96	95
CCn1nnnc1NCc1ccc(N2CCCC2)cc1	320	76	x	65	35*	x	-1	98	93	93	96	89
COc1cccc(/C=N/NC(=O)c2ccccc2)c1OS(=O)(=O)c1ccccc1	25*	75	13	89	91	91*	-1	101	100	97	100	100
CCOC(=O)CSc1nc2ccccc2c(=O)n1CC1COc2ccccc2O1 (stereo unspecified)	-138	0.8*	x	-14*	-26*	x	-6	116	130*[activator]	120	124	122
O=C1/C(=C/C=C/c2ccccc2)Oc2c1ccc(O)c2CN1CCN(CCO)CC1	85	97	15	u	85	x	x	x	x	x	x	x
CCOC(=O)c1ccc(NC2OC(=O)c3ccccc32)cc1 (stereo unspecified)	x	x	x	x	x	x	2	104	109	106	103	107
COc1cc2[nH]c(=S)n(C3CC3)c(=O)c2cc1OC	102	100	4	u	103	x	x	x	x	x	x	x
Cc1ccc(C(=O)Nc2ccc(S(=O)(=O)N3CCOCC3)cc2)cc1	104	94	7	365*[activator]	151*[activator]	x	0	100	101	106	105	110
COC(=O)CCC(=O)NNC(=O)c1ccc(Cl)cc1Cl	32	84	x	175*[activator]	104	104*	x	x	x	x	x	x
CCN(CC)CC(C)CNC(=O)CC(C(=O)N1CCc2ccccc21)n1ccnc1 (stereo unspecified)	117	102	x	103	107	x	x	x	x	x	x	x
CCOC(=O)c1c(C)[nH]c(C(=O)N2CCN(c3ccc(OC)cc3)CC2)c1C	98	101	6	u	100	x	x	x	x	x	x	x
COc1ccc(NC(=O)CC2SC(=N)N(c3ccccc3)C2=O)c(OC)c1 (stereo unspecified)	-5.4*	8.2*	6	4.1*	4.8*	x	-3	99	90	96	96	96
CN(Cc1ccccc1)C(=O)CN(c1ccc(F)cc1)S(=O)(=O)c1ccc2c(c1)OCCO2	100	101	14	99	101	x	x	x	x	x	x	x
S=C(Nc1ccc2nsnc2c1)N1CCCCC1	2.5*	78	8	86	86	86*	x	x	x	x	x	x
CCCCOc1ccc(-c2nnn(CC(=O)NCCc3c[nH]c4ccccc34)n2)cc1	104	104	x	103	102	x	x	x	x	x	x	x
NS(=O)(=O)c1ccc(CCNC(=O)CCCOc2ccccc2)cc1	105	102	9	105	102	x	x	x	x	x	x	x
O=C(Oc1c(Cl)cc(Cl)c2cccnc12)c1ccco1	98	97	x	101	100	x	x	x	x	x	x	x
CC(=O)Nc1ccc(S(=O)(=O)NNC(=O)c2ccc(S(=O)(=O)N3CCCCC3)cc2)cc1	20*	88	-3	99	98	98*	0	93	92	90	92	82
C/C(Cc1ccccc1)=N\NC(=O)CNC(=O)c1ccccc1O	103	102	20	u	104	x	x	x	x	x	x	x
CCCn1c(SCC(=O)N2CCCC2)nc2c1c(=O)n(C)c(=O)n2C	107	93	x	188*[activator]	157*[activator]	x	-1	100	95	97	97	97
SMILES	RGS16-Gao	RGS8-Gao reg	Calb biofilm kill	RGS7-Gao	RGS4-Gao reg	RGS4-Gao HTS	Avidin counter	RGS8-Gao single	RGS7-Gao confirm	RGS16-Gao single	RGS4-Gao confirm	RGS19-Gao conf
O=C(NNC(=S)Nc1ccc(Br)cc1Cl)c1ccncc1	110	102	11	164*[activator]	112	112*	2	102	101	104	103	110
C#CCOC(=O)C(NC(=O)c1ccccc1)=C(C)C	-38*	83	x	90	78	78*	1	103	102	102	102	101
CSc1nc(-c2ccccc2)nn1S(=O)(=O)c1ccc(Cl)cc1	86	91	x	84	87	x	x	x	x	x	x	x
O=C(O)CSc1c(-c2ccccc2)[nH]c2ccccc12	-3.1*	62	10	70	77	77*	-1	100	97	99	101	91
COc1ccc(-c2ccc(SCC(=O)N3CCOCC3)nn2)cc1OC	x	x	x	x	x	x	-2	103	105	106	106	108
O=[N+]([O-])c1cc(Cl)cc(/C=N/Nc2nc3ccccc3s2)c1O	102	104	20	102	99	x	x	x	x	x	x	x
Cc1ccc(CNC(=O)COC(=O)c2c(C)noc2C)cc1	142	132	x	142	157*[activator]	x	1	101	99	100	100	93
O=C1C(=O)N(Cc2ccccc2)C(=O)N1CCOc1ccccc1	49	58*	-11	52	56	56*	0	103	102	104	105	91
Cc1ccc(NC2=C/C(=N/S(=O)(=O)c3cccs3)c3ccccc3C2=O)cc1C	96	100	19	99	100	x	x	x	x	x	x	x
Cc1ccc2nc(-c3cc(N)cc(N)c3)oc2c1	88	93	x	80	84	x	x	x	x	x	x	x
